SIRT5 inh: blocks human SIRT5 desuccinylation of peptide; inhibition, % at 15 µM; 330,000 compounds, 1.1% hits; Q9NXA8; AID 652115; Purified SirT5, succinyl-peptide AMC, trypsin-coupled fluorescence; in the data active = inhibition above about 15%
Target sequence (Q9NXA8 whole entry, looked up): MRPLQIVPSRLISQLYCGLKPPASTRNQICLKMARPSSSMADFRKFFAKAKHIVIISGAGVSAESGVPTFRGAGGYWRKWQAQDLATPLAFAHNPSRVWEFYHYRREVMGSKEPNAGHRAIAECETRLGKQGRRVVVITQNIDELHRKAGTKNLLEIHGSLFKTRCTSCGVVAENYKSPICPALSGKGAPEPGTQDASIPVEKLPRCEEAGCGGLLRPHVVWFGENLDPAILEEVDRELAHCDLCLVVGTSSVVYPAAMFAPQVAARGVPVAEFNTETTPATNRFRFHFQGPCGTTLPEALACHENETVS
FN deposit inh: fibronectin deposition inhibition. 350,000 compounds, 0.086% hits. AID 743247. AH1F fibroblasts, Alexa488-fibronectin deposition fluorescence, overnight. inhibition, % at 12.6 µM;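 active = mean inhibition across replicates of 30% or more, regardless of how many single replicates reach that level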;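 note: positive control wells lacked labelled fibronectin entirely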
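material = AH1F fibroblast monolayer depositing Alexa488-labelled fibronectin into matrix | amount = 10000 AH1F cells/well | buffer or medium = DMEM plus 2% serum, read in PBS | incubation = 1 h cell adhesion before compound, then overnight fibronectin incubation | detection = fluorescence at 485 nm excitation, 525 nm emission | evaluation = percent inhibition as loss of matrix-bound fibronectin fluorescence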
PGC1a acetyl inh: lowers PGC1a acetylation signal in U2OS cells; AlphaScreen anti-acetyl-lysine; with virally co-expressed GCN5 acetyltransferase; inhibition, % at 15.6 µM; 350,000 compounds, 0.17% hits; AID 651687;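 active = every replicate shows inhibition of at least 40%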;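 note: 0% = neutral control wells and 100% = positive control wells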
FGF22 binding: FGF22 (human) thermal shift binding; recombinant FGF22 thermal shift, SYPRO orange fluorescence; percent of sucrose octasulfate shift, DMSO zero; 340,000 compounds, 1.5% hits; Q9HCT0; activity (Tm shift, normalised), % at 9.99 µM;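 active = mean Tm shift, scaled 0 neutral to 100 positive control, at about 1.3% or above, every replicate too, limit read from the data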
ERAP1 inh: blocks human ERAP1 aminopeptidase activity. recombinant ERAP1, Leu-AMC fluorescence, 60 min. AID 652197. 340,000 compounds, 0.15% hits. Q9NZ08. inhibition, % at 10.7 µM;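 active = mean replicate inhibition of at least 30%, or all replicates individually reaching that 30% level; inactive = mean below 30% and not every replicate reaching it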;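 note: 0% = neutral control wells and 100% = L-leucinethiol positive control wells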
An asterisk follows results filed as active; x = no result given. An excerpt weighted towards active compounds, which were near 2.2% of everything screened.

SMILES	SIRT5 inh	FN deposit inh	PGC1a acetyl inh	FGF22 binding	ERAP1 inh
C[C@H](CO)N1C[C@H](C)[C@H](CN(C)S(=O)(=O)c2ccc(Cl)cc2)OCCCC[C@H](C)Oc2ccc(NC(=O)Nc3ccc4c(c3)OCO4)cc2C1=O	21*	-11	-11	0	-4
O=C(/C=C/c1cccs1)Nc1ccc([N+](=O)[O-])cc1	x	-1	-17	x	x
COc1ccc(C(=O)C2CCN(CC(=O)Nc3cc(C)cc(C)c3)CC2)cc1	-2	3	x	0	-7
COc1ccc(S(=O)(=O)Nc2ccc3c(c2)C(=O)N([C@H](C)CO)C[C@@H](C)[C@H](CN(C)C(=O)Nc2ccc(C(F)(F)F)cc2)OCCCC[C@H](C)O3)cc1	13	-7	8	1	-3
O=C(C1Cc2ccccc2CN1S(=O)(=O)c1ccc(F)cc1)N1CCOCC1 (stereo not given)	25*	x	-14	0	1
C[C@H](CO)N1C[C@H](C)[C@H](CN(C)Cc2ccc(C(=O)O)cc2)Oc2ccc(NC(=O)Nc3cccc4ccccc34)cc2CC1=O	-1	-2	2	0	51*
C[C@H](O)C#Cc1cnc2c(c1)C(=O)N([C@H](C)CO)C[C@H](C)[C@@H](CN(C)Cc1cncnc1)O2	x	-11	-1	0	x
CN(C)C(=O)C[C@@H]1CC[C@H]2[C@@H](COC[C@@H](O)CN2C(=O)C2CC2)O1	-2	5	1	0	-1
O=C(/C=C/c1ccco1)NC(=S)Nc1cccc(C(=O)O)c1	22*	-4	x	1	2
COCC(=O)Nc1ccc2c(c1)[C@@H]1C[C@@H](CC(=O)N(C)C)O[C@@H](CO)[C@@H]1O2	-4	-4	-2	0	-2
C[C@H](CCC(=O)OCc1cn(CC(=O)c2ccc(O)cc2)nn1)C1CC[C@H]2[C@@H]3CC[C@@H]4C[C@H](O)CC[C@]4(C)[C@H]3C[C@H](O)[C@]12C (stereo not given in full)	33*	6	11	1	1
Cc1ncc(CN2CCN(CCc3ccccc3)C(CCO)C2)s1 (stereo not given)	-3	-9	x	43	2
COc1cccc2c1OCC(CN1CCN(CCC(C)C)C(CCO)C1)=C2 (stereo not given)	-8	2	x	43*	5
CO[C@@H]1CN(C)C(=O)c2cc(NC(=O)C3CCC3)ccc2OC[C@@H](C)N(Cc2ccccn2)C[C@@H]1C	2	2	-4	0	5
Cc1ccc(S(=O)(=O)N2c3ccccc3CC2C)cc1 (stereo not given)	-2	-2	-34	x	-3
CCNc1nc(C(=O)O)nc(N2CCOCC2)n1	6	0	-9	43*	-2
CCCCCc1nnc(NC(=O)Cc2ccc([N+](=O)[O-])cc2)s1	0	1	19	43*	-2
CC(=O)N(C)C[C@@H]1Oc2ncc(-c3ccc(C#N)cc3)cc2C(=O)N([C@H](C)CO)C[C@@H]1C	-1	-5	12	0	-1
CNC(=S)Nc1ccc(-c2nc3ccc(C)cc3s2)cc1	-1	-23	-7	22*	-1
COc1ccc(CN(C)CC(=O)Nc2c(C)cccc2C)c(OC)c1	0	6	x	43*	5
Cc1ccc(S(=O)(=O)N(C)C[C@H]2OCCCC[C@H](C)Oc3ccc(NS(=O)(=O)c4ccc(F)cc4)cc3C(=O)N([C@H](C)CO)C[C@@H]2C)cc1	20*	-5	-2	0	2
CO[C@H]1CN(C)C(=O)c2cc(NC(=O)CC(F)(F)F)ccc2OC[C@H](C)N(C(=O)C2CCCCC2)C[C@H]1C	2	-4	-3	0	-2
CN1CCN(C(=O)C2=C[C@@H](c3coc4ccccc4c3=O)C[C@@H](OCCCCO)O2)CC1	0	10	-1	0	0
OCCOCCn1c(C(CO)Nc2nc(-c3ccccc3Br)cs2)nc2ccccc21 (stereo not given)	23*	-5	0	0	6
Cc1noc(C)c1S(=O)(=O)Nc1cccc2c1O[C@H](CN(C)C(=O)Nc1ccc3c(c1)OCO3)[C@H](C)CN([C@H](C)CO)C2=O	-4	8	8	0	4
SMILES	SIRT5 inh	FN deposit inh	PGC1a acetyl inh	FGF22 binding	ERAP1 inh
COc1cc(-c2nc(CN3CCN(c4ncccn4)CC3)c(C)o2)ccc1F	3	-2	4	43*	0
COc1cc2c(cc1OC)C(C1C(=O)CC(C)(C)CC1=O)N(C(=O)CCl)CC2 (stereo not given)	-6	-2	x	0	-7
Cc1cccc(C(=O)NNS(=O)(=O)c2ccccc2)c1O	-1	8	x	43*	3
O=S(=O)(c1cccc(-c2n[nH]c(=S)n2-c2cccc(C(F)(F)F)c2)c1)N1CCOCC1	-3	-4	14	0	5
CC(C)NC(=O)Nc1ccc2c(c1)C(=O)N([C@@H](C)CO)C[C@@H](C)[C@@H](CN(C)C(=O)NC(C)C)OCCCC[C@@H](C)O2	4	-9	x	0	5
COc1ccc(-c2c[n+](CC(=O)OC3CC(C)CCC3C(C)C)c3n2CCC3)cc1 (stereo not given)	9	-5	1	43*	-1
Cc1ccc2c(c1)sc(C)[n+]2CCCS(=O)(=O)[O-]	0	9	12	43*	2

Screening results (PubChem BioAssay)
